# Screens: PubChem, several laboratories
# Mot1-301 SUMO: SUMOylation pathway inhibition by Mot1-301 growth rescue | S. cerevisiae Mot1-301 growth rescue, ATP luminescence, 38.5C; percent above DMSO median, 100 means doubled | growth rescue, % at 18.8 µM | actives 1% (n = 320,000);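 active = every valid replicate shows activation above 250% relative to neutral control wells; inactive = the rest, any valid replicate at or below 250%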;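 note: OY570 slx delta 5 strain wells were the positive control but not used for scaling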
# VIM-2 inhibitor: inhibitors of Pseudomonas aeruginosa VIM-2 metallo-beta-lactamase | purified VIM-2, nitrocefin hydrolysis, epi-absorbance fluorescence | inhibition, % at 5.6 µM | actives 0.89% (n = 290,000);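 active = inhibition above the mean of all tested compounds plus 3 SD, cutoff set per screening run, cut at about 7.5% in these data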;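 note: red hydrolysis product quenches plate fluorescence so inhibitors raise well fluorescence; 0% = enzyme with DMSO and 100% = DMSO without enzyme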
# UBC9 SUMO inh: SUMOylation inhibition; P63279; HTRF SUMOylation assay, SAE1/SAE2 + UBC9, in vitro; inhibition, % at 35 µM; actives 0.36% (n = 290,000); in the data active = inhibition above about 50%, passing the limit was not always enough
# Target sequence (P63279 whole entry, looked up): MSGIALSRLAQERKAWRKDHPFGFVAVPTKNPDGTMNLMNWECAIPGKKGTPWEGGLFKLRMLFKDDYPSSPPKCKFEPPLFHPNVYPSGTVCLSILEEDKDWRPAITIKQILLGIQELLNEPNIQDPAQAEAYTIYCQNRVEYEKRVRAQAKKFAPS
# NALP1 inh: inhibitors of NALP1 inflammasome in yeast | S. cerevisiae NALP1/ASC/caspase-1 growth, X-gal OD620, 72 h | inhibition, % at 10 µM | actives 0.61% (n = 280,000) | AID 2071; in the data active = inhibition mostly above about 24%, no sharp cut-off; inactive = mostly below about 32%
# DNA FID counter: fluorescent intercalator displacement, NS3 helicase counter-screen. AID 1845. actives 0.17% (n = 290,000). DNA fluorescent intercalator displacement, fluorescence. inhibition, % at 7.9 µM; in the data active = inhibition above about 37%;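 note: 0% = vehicle and 100% = reference compound; higher means more ethidium bromide displaced from hairpin DNA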
# IMP-1 inhibitor: blocks Pseudomonas aeruginosa IMP-1 metallo-beta-lactamase; purified IMP-1, nitrocefin hydrolysis, epi-absorbance fluorescence; inhibition, % at 5.6 µM; actives 0.45% (n = 290,000);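 active = inhibition above the mean plus 3 SD of all compounds in the same screening run, cut at about 4.5% in these data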;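 note: 0% = IMP-1 with DMSO and 100% = DMSO wells lacking enzyme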
#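 assay system = purified recombinant IMP-1 metallo-beta-lactamase enzyme | schedule = 15 min preincubation plus 25 min reaction at 25 °C | signal = Epi-absorbance fluorescence, 480 nm excitation, 530 nm emission | read-out basis = percent inhibition from optical density relative to buffer-blank wells | controls = IMP-1 with DMSO as 0%, enzyme-free DMSO as 100%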
# * = called active by the depositor; · = no result given; + = active, no number. Compounds with a hit are over-represented: about 2.9% of the library has one in this group of screens.
SMILES,Mot1-301 SUMO,VIM-2 inhibitor,UBC9 SUMO inh,NALP1 inh,DNA FID counter,IMP-1 inhibitor
CC(C)CNC(=O)[C@H](Cc1ccccc1)NC(=O)c1cccs1,211.3,-0.7,10.8,-2.6,-5.2,-0.6
O=C(Nc1cccc(-c2nnc(-c3ccco3)o2)c1)c1ccccc1,-4.9,-4.6,3.7,3.1,-17.0,-4.4
CCCc1nnc(NC(=O)CCC(=O)N2CCN(Cc3ccc(F)cc3)CC2)s1,-16.1,-1.1,6.7,17.9,-25.2,-2.2
CC(=O)NCc1cc(-c2nn(C)c(=O)c3ccccc23)ccc1C,-4.3,1.7,2.5,25.3,-17.4,-4.6
Cc1ccccc1Nc1cc(C)c2c(O)cccc2n1,-1.6,0.3,-4.7,56.0*,-4.9,-2.8
CCN(CC)C(=O)C1CCCN(c2ccc([N+](=O)[O-])cc2)C1 (stereo not drawn),-16.6,-4.4,6.8,34.8*,-3.2,-2.5
c1ccc(-c2ccc(-c3cn4c(n3)CCC4)cc2)cc1,96.5,-2.2,-1.4,51.3*,1.3,-3.9
O=S(=O)(c1ccc(Cl)cc1)c1snnc1-c1ccccc1,307.1*,-4.0,-1.0,14.1,4.1,-2.5
Cc1ccc(CNC(=O)CS(=O)(=O)Cc2nc(-c3ccc(C)cc3)oc2C)cc1,-23.2,0.5,-0.1,29.7,-22.9,0.7
Fc1ccc(-c2noc(C3CCN(Cc4cccnc4)CC3)n2)cc1,847.5*,-1.7,11.0,12.6,-7.1,-0.4
N#Cc1cccc2c1-c1ccccc1/C2=N/NC(N)=O,-10.7,10.4*,10.4,5.8,-5.0,-3.5
CCCNC(=O)NC1CCCc2ccccc21 (stereo not drawn),5.8,-2.0,16.2,-2.9,-5.1,-2.1
COc1ccc2cc(C)c3nnc(SCc4cccnc4)n3c2c1,-13.3,8.9*,20.2,10.5,-7.2,-1.8
CCN1C(=O)N[C@@H](c2cccs2)C(C(=O)OC)=C1C,-2.2,·,·,·,·,·
CCOC(=O)C1Nc2ccc(C(=O)O)cc2C2C=CCC12 (stereo not drawn),-20.9,-1.1,25.0,17.2,-11.7,35.1*
COc1ccccc1/C=N/NC(=O)c1ccc(CN2C(=O)c3cccc4cccc2c34)cc1,-24.8,-0.8,58.8*,·,-11.5,-3.4
CCCCc1nc(Cl)c(CO)n1Cc1ccc(-c2ccccc2-c2nn[nH]n2)cc1,13.7,-2.3,0.0,-1.8,-28.2,-4.3
CCC(Sc1nnc(C)c(=O)[nH]1)C(=O)Nc1cccc2ccccc12 (stereo not drawn),2.0,-3.3,-7.5,4.7,-9.0,-4.3
O=C(CSCc1ccc(Cl)cc1Cl)Nc1nccs1,15.6,-3.4,-10.1,30.8,-2.8,-3.0
CC1=CCC[C@@H]2[C@@](C)(CC/C(C)=C/C(=O)O)[C@H](C)CC[C@@]12C,-16.5,-0.4,17.1,44.1*,-25.7,-2.7
O=c1c2ccccc2oc2ccc(NCCCN3CCOCC3)cc12,11.2,9.8*,7.3,27.1,13.8,0.3
CCCCn1c2c(c(=N)c3c1CCC3)CCC2,-8.6,-8.2,-17.7,1.6,4.4,4.8*
CCOC(=O)C1=C(C)Nc2nnnn2C1c1cccc(OC)c1OC (stereo not drawn),-7.8,-1.8,·,·,-5.9,-1.6
Cc1ccc(C)c(NC(=O)C(c2ccccc2)N2CCOCC2)c1 (stereo not drawn),-13.9,1.0,6.6,-4.8,-17.6,0.2
Nc1nc(-c2ccc3c(c2)OCCO3)c(CC(=O)O)s1,118.2,1.5,18.5,0.6,-12.5,9.9*
SMILES,Mot1-301 SUMO,VIM-2 inhibitor,UBC9 SUMO inh,NALP1 inh,DNA FID counter,IMP-1 inhibitor
COC(=O)CCNCCSc1nnc(-c2ccco2)n1Cc1ccccc1,17.0,-0.1,24.0,·,-5.9,-2.7
Cc1sc2ncnc(-n3cnc4ccccc43)c2c1C,-11.8,0.1,-2.2,-1.5,-12.9,7.3*
COc1ccc(C#Cc2ccc3c(=O)c4ccccc4n(C)c3c2)cc1,13.1,1.4,0.8,-0.7,-17.3,0.3
COCCNC(=O)C(c1ccncc1)N(C(=O)c1sc(C)nc1C)c1cccc(C)c1 (stereo not drawn),+,-3.6,-20.3,2.8,-7.5,-1.6
CCc1nc(N[C@@H](Cc2c[nH]c3ccccc23)C(=O)O)c2oc3ccccc3c2n1,6.7,-1.2,11.5,3.0,-26.2,-3.2
CCCOC(=O)c1c(NC(=O)CSc2nc(-c3ccco3)cc(C(F)(F)F)n2)sc(C(=O)OC)c1C,-3.3,-4.2,-7.8,40.8*,-1.1,-3.5
CCN(CC)CCOC(=O)C(Cc1cccc2ccccc12)CC1CCCO1 (stereo not drawn),39.1,-2.1,-0.9,12.5,8.6,-1.1
Cc1cc(C)nc(NC(=S)NC(=O)c2ccccc2)n1,1.5,8.4*,9.7,-13.8,-4.4,-2.7
Cc1ccc(CCNC(=O)C2CCC(=O)N(Cc3cccc(F)c3)C2)cc1 (stereo not drawn),1.8,-3.1,-4.2,16.9,-22.9,-2.6
COc1cc2c(cc1OC)C(C)N(C(=O)C1COc3ccccc3O1)CC2 (stereo not drawn),755.1*,-0.5,32.8,-6.6,-20.6,0.6
CC(C)c1ccc(S(=O)(=O)/N=C2/C=C(Sc3ncn[nH]3)C(=O)c3ccccc32)cc1,-16.8,3.9,90.0*,25.2,2.5,0.5
N#Cc1c(N(CCO)CCO)nc(N)c2c(N)nc3c(c12)CC(=O)N3CC1CCCO1 (stereo not drawn),-11.7,-0.4,100.9*,-5.8,-0.7,-0.2
CCOC(=O)c1cccc(NC(=O)c2ccc3c(c2)C(=O)N(CC2CCCO2)C3=O)c1 (stereo not drawn),-13.1,0.0,3.4,0.8,-25.4,-2.6
Cc1ccc(N(CC(=O)NC2CCCC2)C(=O)CNC(=O)c2cccs2)cc1C,16.7,0.2,-8.9,11.5,-39.4,-1.0
Cc1ccc(S(=O)(=O)NNC(=O)c2snnc2C)cc1,·,-2.1,9.2,37.0*,0.0,0.8
Oc1ccccc1-c1cc(-c2ccccc2)n[nH]1,338.4*,·,·,·,·,·
CC1=C(C(=O)OC2CCCCCCC2)C(c2cc3c(cc2Br)OCO3)CC(=O)N1 (stereo not drawn),·,-0.7,-4.8,1.6,-2.0,-2.6
Cc1ccc(-c2csc(NC(=O)C3=NN(C4CCS(=O)(=O)C4)C(=O)CC3)n2)cc1 (stereo not drawn),-6.8,-1.2,1.0,·,-13.9,-1.7
Cn1c(N)c(C(=O)COC(=O)c2ccnc3ccccc23)c(=O)n(C)c1=O,-9.6,9.7*,18.4,10.4,-8.3,-5.2
CNc1nc(C)c(C(=O)OCC(=O)OC)s1,22.2,1.8,-0.1,16.9,37.1*,0.1
COc1cccc(/C=N/NC(=O)c2ccc(COc3ccc(Cl)cc3Cl)o2)c1,321.8*,-5.2,27.1,26.8,1.8,-2.2
Cc1[nH]c(=O)[nH]c(=O)c1/C=C/C(=O)O,853.2*,-2.5,-21.5,·,-2.6,-1.7
Cc1cc(C)nc(SCc2csc(-c3ccccc3)n2)n1,-13.3,-2.7,5.8,21.5,-22.2,-0.9
O=C(O)Cn1ccc2cc(S(=O)(=O)N3CCCCCC3)ccc21,-1.2,-0.4,-5.5,20.6,-36.8,-1.3
CSc1nc2nccc(-c3ccc4c(c3)OCO4)n2n1,22.1,10.8*,31.0,-8.6,-6.0,-5.8
